Experimental data collected from several papers.
Compare with care: the assays were run in different laboratories.
Target: NT-3 growth factor receptor (NTRK3, Homo sapiens, UniProt Q16288)

Structure (SMILES)	effect on	technique	tested at	remaining binding [%]
CN(C)c1nccc(-c2cnc3ncccn23)n1	binding	–	1 µM	78
C[C@@H](c1ccc(-n2cnc3c(N)ncnc32)cc1)N1CCc2nn(C)c(Cc3ccccc3)c2C1=O	binding	competition with immobilised ligand	0.1 µM	40
O=C(NCc1ncc(C(F)(F)F)cc1Cl)c1ccc2c(c1)C1(CCS(=O)(=O)CC1)[C@@H](C1CC1)N2S(=O)(=O)c1ccc(F)cc1	cell-free assay	competition with immobilised ligand	1 µM	71
N[C@H]1CCN(c2nccc(-c3cnn4ncccc34)n2)C1	binding	–	1 µM	85
COc1ncc2cc3ccccc3nc2c1C#N	cell-free assay	competition with immobilised ligand	5 µM	74
CCC(=O)N[C@H]1CC[C@@H](C(=O)N(C)c2ccc(-c3nc4ccccc4o3)cc2)C1	cell-free assay	competition with immobilised ligand	1 µM	32
O=C(c1ccc(Nc2nccc(-c3cc4ccccc4s3)n2)cc1)N1CCC(N2CCCC2)CC1	binding	competition with immobilised ligand	1 µM	71
Cn1cc(Cl)c2c(Oc3c(F)cc(Nc4cc(Cl)nc(N)n4)cc3F)ccnc21	cell-free assay	competition with immobilised ligand	0.1 µM	76
CN(CCCC(F)(F)F)c1nccc(-c2cnn3ncccc23)n1	binding	–	1 µM	100
O=C(NCCCN1CCOCC1)c1ccc(Nc2ncc(Cl)c(-c3ccc(Cl)s3)n2)cc1	binding	competition with immobilised ligand	1 µM	46
COc1ccnn2ncc(-c3ccnc(N(C)C)n3)c12	binding	–	1 µM	81
CNC(=O)[C@@H]1CC[C@@H](n2c(-c3ccc4cnccc4c3)nc3ccc(C(=O)NCc4cccc(C(N)=O)c4)cc32)C1	binding	competition with immobilised ligand	1 µM	100
CNC(=O)Nc1ccc2c(c1)CC[C@@]21OC(=O)N(CC(=O)N(Cc2ccc(F)cc2)[C@@H](C)C(F)(F)F)C1=O	cell-free assay	competition with immobilised ligand	1 µM	84
O=C(Nc1c[nH]nc1C(=O)NC1CCNCC1)c1cc(F)cc(F)c1	binding	competition with immobilised ligand	1 µM	100
CCN1CCN(Cc2ccc(C(=O)Nc3ccc(C)c(Oc4ccc5c(c4)CC(=O)N5)c3)cc2C(F)(F)F)CC1	binding	competition with immobilised ligand	1 µM	68
CSc1cccnc1N1CCN(Cc2nc3ccccc3[nH]2)CC1	cell-free assay	competition with immobilised ligand	1 µM	83
C[C@@H]1CCN(c2nccc(-c3cnn4ncccc34)n2)C1	binding	–	1 µM	70
Nc1ncc2c(n1)-c1c([nH]c3ccc(C#CC4CC4)cc13)CCCC2	binding	competition with immobilised ligand	1 µM	99
F[C@@H]1CCN(c2nccc(-c3cnn4ncccc34)n2)C1	binding	–	1 µM	100
O=C(c1ccc(Nc2ncc(Cl)c(-c3ccc(Cl)s3)n2)cc1)N1CCC(N2CCCC2)CC1	binding	competition with immobilised ligand	1 µM	24
CC1CCCN1c1nccc(-c2cnn3ncccc23)n1 (stereo not shown)	binding	–	1 µM	100
CN1CCN(c2cnc3c(C4CCN(C(=O)c5ccc(OC(F)(F)F)cc5N)CC4)ncnc3c2)CC1	cell-free assay	competition with immobilised ligand	1 µM	100
